Calls of active or inactive are those of the source.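 Rule for the calls, unless noted: active = viability loss from added drug above about 55%, and viability with drug at most 40%, in both replicates (limit read from the data, passing the limit was not always enough); inconclusive = both conditions met in only one replicate; inactive = neither replicate meets both conditions.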
Key:
[1] = reducers of endogenous Her2 protein level, primary screen, SKBR3 breast tumor cells, AlphaScreen, ATP viability (AID 461;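 active = Her2 level under about 52% in both replicate screens, with viability over 70% of control, limit read from the data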;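 for Her2 level: lower value means less Her2 protein in the cells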;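 for viability: percent of carrier control wells set as 100% viability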); conditions: 18-24 h, measured here: SKBR3 viability, ATP luminescence, at 10 µM
[2] = molecular target: Receptor tyrosine-protein kinase erbB-2 (Homo sapiens) (UniProt P04626); assay: as above; conditions: 18-24 h, at 10 µM, stronger effect = lower value
Chain of Receptor tyrosine-protein kinase erbB-2 (Homo sapiens) (P04626 whole entry, looked up): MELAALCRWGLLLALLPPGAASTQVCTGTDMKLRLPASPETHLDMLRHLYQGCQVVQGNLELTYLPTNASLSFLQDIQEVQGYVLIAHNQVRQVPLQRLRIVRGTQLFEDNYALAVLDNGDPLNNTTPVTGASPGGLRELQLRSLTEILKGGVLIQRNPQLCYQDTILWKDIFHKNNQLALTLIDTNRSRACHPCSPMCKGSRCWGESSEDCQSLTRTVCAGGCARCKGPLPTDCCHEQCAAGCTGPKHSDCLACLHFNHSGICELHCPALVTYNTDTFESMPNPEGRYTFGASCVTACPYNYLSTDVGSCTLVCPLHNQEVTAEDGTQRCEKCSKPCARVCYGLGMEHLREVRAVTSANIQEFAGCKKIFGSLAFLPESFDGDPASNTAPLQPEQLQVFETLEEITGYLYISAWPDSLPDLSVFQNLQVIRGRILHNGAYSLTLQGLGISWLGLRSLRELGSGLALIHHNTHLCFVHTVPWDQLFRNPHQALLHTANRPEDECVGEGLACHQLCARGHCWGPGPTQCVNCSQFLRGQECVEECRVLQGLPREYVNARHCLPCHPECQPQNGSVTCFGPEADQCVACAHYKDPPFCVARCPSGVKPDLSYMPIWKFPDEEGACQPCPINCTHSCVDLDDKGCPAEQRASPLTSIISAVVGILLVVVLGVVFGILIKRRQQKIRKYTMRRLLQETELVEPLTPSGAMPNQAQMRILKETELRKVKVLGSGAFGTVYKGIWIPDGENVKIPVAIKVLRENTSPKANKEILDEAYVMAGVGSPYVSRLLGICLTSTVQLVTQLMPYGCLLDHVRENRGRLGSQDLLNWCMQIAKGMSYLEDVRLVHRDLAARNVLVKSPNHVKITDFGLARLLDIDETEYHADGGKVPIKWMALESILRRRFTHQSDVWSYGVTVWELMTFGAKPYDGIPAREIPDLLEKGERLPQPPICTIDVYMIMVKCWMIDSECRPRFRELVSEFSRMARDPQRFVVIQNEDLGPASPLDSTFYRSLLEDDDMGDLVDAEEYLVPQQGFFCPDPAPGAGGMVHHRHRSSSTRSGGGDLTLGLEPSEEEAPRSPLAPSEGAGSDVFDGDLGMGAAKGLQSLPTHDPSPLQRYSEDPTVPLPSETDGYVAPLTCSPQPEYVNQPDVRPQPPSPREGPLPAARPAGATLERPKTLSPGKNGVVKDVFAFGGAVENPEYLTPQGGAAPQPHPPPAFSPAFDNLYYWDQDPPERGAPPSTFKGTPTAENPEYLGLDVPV

[3] = SK-BR-3 cell growth inhibitors, pilot screen, 24 h, human (AID 572;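 active = viability at or below 10% of carrier control in both of two separate runs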;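 note: compound exposure lasted between 18 and 24 h rather than exactly 24 h; 100% = carrier-treated control wells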); conditions: SK-BR-3 viability, CellTiter-Glo luminescence, at 10 µM, stronger effect = lower value
[4] = HUVEC growth inhibition – cell-based, human, primary screen (AID 575;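 active = viability at or below 30% in both replicate assays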;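 note: 100% = median of untreated cell wells with 0.1% DMSO on each plate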); conditions: HUVEC proliferation, CellTiter-Glo luminescence, 72 h; at 10 µM; stronger effect = lower value
Method in brief: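 Material: primary human umbilical vein endothelial cells / Schedule: 72 h exposure, 37 °C, 5% CO2, 30 min RT equilibration / Signal: ATP-based CellTiter-Glo luminescent read / Read-out basis: percent of median DMSO-control luminescence / Control set: 32 DMSO-only cell-control wells (high), 32 MePR drug-control wells (low) per plate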

[5] = growth inhibitors of H69AR lung tumor, primary screen, human, duplicate replicates (AID 580;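 active = viability at or under a set limit in both replicates, limit being median viability minus 3 SD, cut at about 48% in these data, passing the limit was not always enough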;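 note: 100% = mean luminescence of untreated wells and 0% = no signal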); conditions: H69AR lung tumor cells viability, ATP luminescence, 72 h; at 10 µM; stronger effect = lower value
[6] = reversal of MRP1-mediated doxorubicin resistance, pilot screen, H69AR cells, doxorubicin co-treatment (AID 601); conditions: CellTiter-Glo, 72 h, at 10 µM; for differential viability (reversal): stronger effect = higher value
[7] = 384-well plate pilot, post-Golgi transport modulator project, inhibition of yeast transport mutant growth (AID 636; in the data active = inhibition above about 31%); conditions: absorbance 615 nm, about 18 h, stronger effect = higher value
[8] = growth suppression of yeast trafficking mutant, preliminary HTS, modulators of trafficking downstream of Golgi apparatus project, 1536-format plate, OD 615 nm (AID 637; in the data active = inhibition above about 30%); conditions: yeast transport mutant growth, absorbance 615 nm, 18 h; stronger effect = higher value
[9] = H69AR cells + 2 uM doxorubicin, measured here: viability with 2 uM doxorubicin, stronger effect = lower value
[10] = H69AR cells, compound alone cytotoxicity

## O=C(CCn1c(=S)[nH]c2ccccc2c1=O)NCC1CCCO1 (stereo not given)
[1]
  viability: 118%
[2]
  Her2 level: 100% (inactive)
[3]
  viability: 118% (inactive)
[4]
  viability: 111% (inactive)
[5]
  viability: 98.2% (inactive)
[6]; H69AR cells + 2 uM doxorubicin
  differential viability (reversal): 6.03% (inactive)
[6]; [9]
  viability: 92.2%
[6]; [10]
  viability: 98.2%
[7]
  inhibition: -6.13% (inactive)
[8]
  inhibition: 0.66% (inactive)

## CCOc1ccc(CN2CCN(c3cc(C)nc4c5c(C)cc(C)nc5nn34)CC2)cc1
[1]
  viability: 80%
[2]
  Her2 level: 83.5% (inactive)
[3]
  viability: 80% (inactive)
[4]
  viability: 94.2% (inactive)
[5]
  viability: 88.8% (inactive)
[6]; H69AR cells + 2 uM doxorubicin
  differential viability (reversal): -3.18% (inactive)
[6]; [9]
  viability: 92%
[6]; [10]
  viability: 88.8%
[7]
  inhibition: -2.5% (inactive)
[8]
  inhibition: -4.36% (inactive)

## Cc1ccc(S(=O)(=O)N2CCOCC2)cc1C(=O)OCC(=O)N1CCc2ccccc2C1
[1]
  viability: 82.5%
[2]
  Her2 level: 87.5% (inactive)
[3]
  viability: 82.5% (inactive)
[4]
  viability: 99.9% (inactive)
[5]
  viability: 87.9% (inactive)
[6]; H69AR cells + 2 uM doxorubicin
  differential viability (reversal): -7.28% (inactive)
[6]; [9]
  viability: 95.2%
[6]; [10]
  viability: 87.9%
[7]
  inhibition: -4% (inactive)
[8]
  inhibition: 2.95% (inactive)

## Cn1cnc2c(N3CCCCC3)nccc21
[1]
  viability: 116%
[2]
  Her2 level: 104% (inactive)
[3]
  viability: 116% (inactive)
[4]
  viability: 87.3% (inactive)
[5]
  viability: 90.5% (inactive)
[6]; H69AR cells + 2 uM doxorubicin
  differential viability (reversal): -5.21% (inactive)
[6]; [9]
  viability: 95.7%
[6]; [10]
  viability: 90.5%
[7]
  inhibition: -4.16% (inactive)
[8]
  inhibition: -1.64% (inactive)

## O=C(O)c1cccc(NS(=O)(=O)c2ccc3nnn(O)c3c2)c1
[1]
  viability: 123%
[2]
  Her2 level: 87% (inactive)
[3]
  viability: 123% (inactive)
[4]
  viability: 94.9% (inactive)
[5]
  viability: 102% (inactive)
[6]; H69AR cells + 2 uM doxorubicin
  differential viability (reversal): 3.63% (inactive)
[6]; [9]
  viability: 98%
[6]; [10]
  viability: 102%
[7]
  inhibition: -4.27% (inactive)
[8]
  inhibition: 5.71% (inactive)

## O=C(NCCCCNC(=O)c1cccnc1)c1cccnc1
[1]
  viability: 95%
[2]
  Her2 level: 83% (inactive)
[3]
  viability: 95% (inactive)
[4]
  viability: 94.5% (inactive)
[5]
  viability: 105% (inactive)
[6]; H69AR cells + 2 uM doxorubicin
  differential viability (reversal): 3.5% (inactive)
[6]; [9]
  viability: 102%
[6]; [10]
  viability: 105%
[7]
  inhibition: -0.52% (inactive)
[8]
  inhibition: 34.9% (active)

## Cc1cc(C)cc(N2CCCn3c2nc2c3c(=O)n(CCN3CCOCC3)c(=O)n2C)c1
[1]
  viability: 101%
[2]
  Her2 level: 81% (inactive)
[3]
  viability: 101% (inactive)
[4]
  viability: 97.2% (inactive)
[5]
  viability: 83.3% (inactive)
[6]; H69AR cells + 2 uM doxorubicin
  differential viability (reversal): -0.035% (inactive)
[6]; [9]
  viability: 83.3%
[6]; [10]
  viability: 83.3%
[7]
  inhibition: -7.2% (inactive)
[8]
  inhibition: -3.44% (inactive)

## CCn1c(=O)c(C(=O)NCc2ccc(OC)cc2)c(O)c2ccccc21
[1]
  viability: 86.5%
[2]
  Her2 level: 89.5% (inactive)
[3]
  viability: 86.5% (inactive)
[4]
  viability: 46.7% (inactive)
[5]
  viability: 73.2% (inactive)
[6]; H69AR cells + 2 uM doxorubicin
  differential viability (reversal): -13.4% (inactive)
[6]; [9]
  viability: 86.7%
[6]; [10]
  viability: 73.2%
[7]
  inhibition: -3.46% (inactive)
[8]
  inhibition: -8.5% (inactive)

## CCOC(=O)N1CCN(C(=O)c2n[nH]c(=O)c3ccccc23)CC1
[1]
  viability: 85%
[2]
  Her2 level: 101% (inactive)
[3]
  viability: 85% (inactive)
[4]
  viability: 95.1% (inactive)
[5]
  viability: 91.6% (inactive)
[6]; H69AR cells + 2 uM doxorubicin
  differential viability (reversal): 1.86% (inactive)
[6]; [9]
  viability: 89.8%
[6]; [10]
  viability: 91.6%
[7]
  inhibition: -1.6% (inactive)
[8]
  inhibition: 19% (inactive)

## Cc1cccn2cc(-c3ccccc3)nc12
[1]
  viability: 78%
[2]
  Her2 level: 77% (inactive)
[3]
  viability: 78% (inactive)
[4]
  viability: 79.2% (inactive)
[5]
  viability: 91.5% (inactive)
[6]; H69AR cells + 2 uM doxorubicin
  differential viability (reversal): 11.1% (inactive)
[6]; [9]
  viability: 80.3%
[6]; [10]
  viability: 91.5%
[7]
  inhibition: -1.45% (inactive)
[8]
  inhibition: 2.55% (inactive)

## O=c1cc(NCc2ccccc2)nc2n1CCCS2
[1]
  viability: 103%
[2]
  Her2 level: 98% (inactive)
[3]
  viability: 103% (inactive)
[4]
  viability: 104% (inactive)
[5]
  viability: 92.1% (inactive)
[6]; H69AR cells + 2 uM doxorubicin
  differential viability (reversal): 0.29% (inactive)
[6]; [9]
  viability: 91.8%
[6]; [10]
  viability: 92.1%
[7]
  inhibition: -3.68% (inactive)
[8]
  inhibition: -5.71% (inactive)

## COc1ccc(C(=O)OCC(=O)NCc2ccco2)cc1OC
[1]
  viability: 110%
[2]
  Her2 level: 89.5% (inactive)
[3]
  viability: 110% (inactive)
[4]
  viability: 102% (inactive)
[5]
  viability: 78.4% (inactive)
[6]; H69AR cells + 2 uM doxorubicin
  differential viability (reversal): -3.74% (inactive)
[6]; [9]
  viability: 82.1%
[6]; [10]
  viability: 78.4%
[7]
  inhibition: -1.95% (inactive)
[8]
  inhibition: -6.23% (inactive)

## COCCn1c(NCc2ccc(C)cc2)nc2c1c(=O)[nH]c(=O)n2C
[1]
  viability: 108%
[2]
  Her2 level: 87.5% (inactive)
[3]
  viability: 108% (inactive)
[4]
  viability: 87.2% (inactive)
[5]
  viability: 107% (inactive)
[6]; H69AR cells + 2 uM doxorubicin
  differential viability (reversal): 7.44% (inactive)
[6]; [9]
  viability: 99.5%
[6]; [10]
  viability: 107%
[7]
  inhibition: -2.27% (inactive)
[8]
  inhibition: -1.29% (inactive)

## CCCn1c(NC(=O)C2COc3ccccc3O2)nc2ccccc21 (stereo not given)
[1]
  viability: 99.5%
[2]
  Her2 level: 90% (inactive)
[3]
  viability: 99.5% (inactive)
[4]
  viability: 66.1% (inactive)
[5]
  viability: 67.8% (inactive)
[6]; H69AR cells + 2 uM doxorubicin
  differential viability (reversal): -13.7% (inactive)
[6]; [9]
  viability: 81.6%
[6]; [10]
  viability: 67.8%
[7]
  inhibition: -3.47% (inactive)
[8]
  inhibition: 5.74% (inactive)

## O=C(CCN1C(=O)C2C3C=CC(C3)C2C1=O)NCCc1ccccc1Cl (stereo not given)
[1]
  viability: 95%
[2]
  Her2 level: 68.5% (inactive)
[3]
  viability: 95% (inactive)
[4]
  viability: 94.2% (inactive)
[5]
  viability: 95.2% (inactive)
[6]; H69AR cells + 2 uM doxorubicin
  differential viability (reversal): 10.5% (inactive)
[6]; [9]
  viability: 84.7%
[6]; [10]
  viability: 95.2%
[7]
  inhibition: -6.49% (inactive)
[8]
  inhibition: -5.08% (inactive)

## COc1ccc(CC(=O)N2CCOCC2)cc1OC
[1]
  viability: 97.5%
[2]
  Her2 level: 99% (inactive)
[3]
  viability: 97.5% (inactive)
[4]
  viability: 102% (inactive)
[5]
  viability: 91.9% (inactive)
[6]; H69AR cells + 2 uM doxorubicin
  differential viability (reversal): -2.21% (inactive)
[6]; [9]
  viability: 94.2%
[6]; [10]
  viability: 91.9%
[7]
  inhibition: 0.13% (inactive)
[8]
  inhibition: 3.28% (inactive)
